High-throughput results deposited in PubChem BioAssay by several laboratories.
A selection: hits, their analogues and other compounds. The true share with any hit is near 12%.
WT yeast gro inh: growth inhibition of WT yeast, mitochondrial fusion screen; inhibition, % at 10 µM; actives 2.1% (n = 190,000); mitochondrial fusion phenotypic screen, WT strain; AID 1362; in the data active = inhibition above about 58%; tested in S. cerevisiae
RAM inhibit: yeast RAM network inhibition | S. cerevisiae dse1pr::URA3 reporter, 5-FOA growth OD615, 2 d; analog-sensitive cbk1-as2 kinase mutant strain | inhibition, % at 50 µM | actives 1.8% (n = 190,000) | AID 868;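 active = inhibition above a set limit, 3 SD over mean compound inhibition, cut at about 8.4% in these data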;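 note: 0% = DMSO-only wells with no growth and 100% = 10 µM 1-NA-PP1 full growth; inhibition rescues growth on 5-FOA so higher OD means more RAM inhibition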
L major viab: inhibitors of Leishmania major promastigote growth; inhibition, % at 10 µM; actives 9% (n = 200,000); AID 1063; Leishmania major promastigotes, resazurin fluorescence viability; in the data active = inhibition above about 50%;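 note: promastigotes grown with compound for 44 hours at 28 °C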
ABCG2 block: inhibitors of human ABCG2 transporter, ABCB1 counter-screen; Q9UNQ0; IgMXP3 cells, JC-1 efflux, flow cytometry; inhibition, % at 6.6 µM; actives 0.1% (n = 190,000);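 active = inhibition above 80%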;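 note: 0% = DMSO and 100% = nicardipine control wells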
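Read-out basis: Efflux inhibition in percent versus controls | Test system: ABCG2 IgMXP3 and barcoded ABCB1 CCRF-Adr cell mix | Quantity: 3 million cells/mL in well | Schedule: 10 min at 25 °C | Control set: Nicardipine as high control, DMSO as low control | Reagent: JC-1 as fluorescent efflux pump substrate | Signal: Flow cytometry of retained JC-1 fluorescence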
ABCB1 inh: blocks JC-1 efflux by human ABCB1 transporter; P08183; CCRF-Adr cells, flow cytometry; inhibition, % at 6.6 µM; actives 0.067% (n = 190,000); in the data active = inhibition above about 40%;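 note: 0% = vehicle and 100% = reference inhibitor; higher value means more JC-1 retained so stronger ABCB1 efflux block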
Target sequence (P08183 whole entry, looked up): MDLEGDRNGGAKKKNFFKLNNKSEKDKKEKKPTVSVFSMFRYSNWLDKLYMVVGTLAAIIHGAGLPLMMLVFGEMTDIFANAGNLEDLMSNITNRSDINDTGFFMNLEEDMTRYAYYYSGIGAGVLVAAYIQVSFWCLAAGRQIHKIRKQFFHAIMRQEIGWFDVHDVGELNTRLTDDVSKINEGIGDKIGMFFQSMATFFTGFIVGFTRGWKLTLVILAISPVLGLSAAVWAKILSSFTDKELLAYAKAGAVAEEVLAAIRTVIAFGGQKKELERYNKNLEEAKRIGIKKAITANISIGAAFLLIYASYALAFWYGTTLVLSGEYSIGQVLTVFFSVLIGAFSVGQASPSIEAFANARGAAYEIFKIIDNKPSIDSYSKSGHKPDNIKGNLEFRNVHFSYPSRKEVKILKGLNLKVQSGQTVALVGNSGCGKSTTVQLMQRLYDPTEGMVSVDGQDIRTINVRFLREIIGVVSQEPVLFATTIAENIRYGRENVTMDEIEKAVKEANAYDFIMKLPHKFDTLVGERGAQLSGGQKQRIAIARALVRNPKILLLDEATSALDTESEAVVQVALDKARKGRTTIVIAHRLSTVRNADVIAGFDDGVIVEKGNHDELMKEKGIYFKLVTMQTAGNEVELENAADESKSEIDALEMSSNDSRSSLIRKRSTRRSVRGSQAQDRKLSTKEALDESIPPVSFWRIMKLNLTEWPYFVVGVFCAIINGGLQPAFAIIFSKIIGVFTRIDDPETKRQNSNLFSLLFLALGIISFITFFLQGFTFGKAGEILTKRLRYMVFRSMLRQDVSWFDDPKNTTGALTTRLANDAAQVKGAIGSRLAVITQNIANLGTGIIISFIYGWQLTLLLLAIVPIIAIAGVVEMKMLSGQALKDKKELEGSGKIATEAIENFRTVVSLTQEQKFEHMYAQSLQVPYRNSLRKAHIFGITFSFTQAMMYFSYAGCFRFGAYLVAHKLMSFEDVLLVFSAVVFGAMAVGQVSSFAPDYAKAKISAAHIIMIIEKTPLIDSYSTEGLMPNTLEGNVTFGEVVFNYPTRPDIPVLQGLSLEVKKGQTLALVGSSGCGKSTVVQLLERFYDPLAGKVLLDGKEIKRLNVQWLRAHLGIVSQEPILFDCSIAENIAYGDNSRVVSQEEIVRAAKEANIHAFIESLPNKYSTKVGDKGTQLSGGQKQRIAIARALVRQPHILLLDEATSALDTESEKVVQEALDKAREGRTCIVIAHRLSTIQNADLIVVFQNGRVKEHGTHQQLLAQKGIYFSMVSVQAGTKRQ
* hit, by the source's call; / = no result given.

SMILES	WT yeast gro inh	RAM inhibit	L major viab	ABCG2 block	ABCB1 inh
Cc1ccccc1N1CCN(c2ccc(NC(=O)C3CCCCC3C(=O)O)cc2)CC1 (stereo not drawn)	-12	4	-4	11	1
COC(=O)CCN(C(=O)c1cccc([N+](=O)[O-])c1)c1ccccn1	2	1	-7	4	0
CCOc1ccccc1N1CCN(C(=O)c2csc(C)c2CC)CC1	21	0	0	16	1
CCc1noc(C)c1C(=O)N1CCCC(CCC(=O)NCc2ccc(F)c(F)c2)C1 (stereo not drawn)	11	2	6	-1	0
CCCCCOc1ccc(Cn2ccnc2)cc1[N+](=O)[O-]	44	0	40	17	1
FC(F)(F)c1cc(C(F)(F)F)c2ccc(N3CCN(c4ccc(Cl)cc4)CC3)nc2n1	12	1	9	1	0
COC(=O)c1c(NC(=O)Cc2cccs2)sc(C(=O)N2CCCCC2)c1C	-26	10*	1	6	1
CCN(CC)CCCN1C(=O)CSC1c1ccc2c(c1)OCO2 (stereo not drawn)	-4	1	12	1	0
CCC1CCC(C(=O)NC(C(=O)NCCCN2CCCCC2C)C(C)C)CC1 (stereo not drawn)	-9	0	1	1	1
COC(=O)COc1c(Cl)cc(Cl)c2ccc(C)nc12	4	-1	-8	12	0
CCN1CCN(C(=O)C2c3cc(OC)c(OC)cc3C(=O)N(C)C2c2ccc(SC)cc2)CC1 (stereo not drawn)	2	0	76*	-2	0
CCn1c(=O)c(C(=O)NNS(=O)(=O)c2ccc(C)cc2)c(O)c2ccccc21	9	1	59*	-10	-1
COc1ccc(OC)c(CN2CCN(c3ccccc3OC)CC2)c1	17	2	1	1	0
COc1ccc(Nc2nnc(-c3ccc(N4CCOCC4)c([N+](=O)[O-])c3)c3ccccc23)cc1	/	0	57*	5	2
COC1CCCN(Cc2cn(C)nc2-c2ccc(Oc3ccccc3)cc2)C1 (stereo not drawn)	2	2	73*	-2	0
O=C(C1CCN(Cc2ccc(F)cc2)CC1)N(CCc1ccccc1)Cc1ccccc1	31	1	49	2	1
CCN(CC)C(=O)Cn1nnc(-c2ccc(S(C)(=O)=O)cc2)n1	-10	1	-6	6	1
O=C(Nc1cccc(C(F)(F)F)c1)n1cc(-c2ccccn2)c(N2CCOCC2)n1	77*	2	-4	7	1
O=S1(=O)CCN(C(CCO)c2cccc(C(F)(F)F)c2)CC1 (stereo not drawn)	15	1	-5	2	1
O=S(=O)(Cc1ccccc1)N1CCN(Cc2ccc3c(c2)OCO3)CC1	6	1	92*	-2	0
COc1ccccc1CNc1nc(S(=O)(=O)c2ccccc2)c(Cl)s1	40	9.8*	9	5	1
O=c1c2c(-c3ccccc3)csc2ncn1/N=C/c1c2ccccc2cc2ccccc12	28	7	100*	-2	0
Cc1cccc(CN2CCN(CC(=O)NCCCN3CCN(c4ccc(F)cc4)CC3)C2=O)c1	-4	1	95*	1	0
Cc1ccc(NS(=O)(=O)c2cc(C(=O)NCCSC3CCCCC3)ccc2C)cc1	20	5	79*	2	1
O=C(Cn1c(=O)oc2cc(S(=O)(=O)N3CCc4ccccc43)ccc21)NC1CCCC1	7	3	99*	1	1
SMILES	WT yeast gro inh	RAM inhibit	L major viab	ABCG2 block	ABCB1 inh
O=C(c1ccc2nc(N3CCCCC3)sc2c1)N1CCN(Cc2ccc3c(c2)OCO3)CC1	2	0	68*	-1	1
O=C(c1cccc(S(=O)(=O)N2CCOCC2)c1)N1CCN(Cc2ccc3c(c2)OCO3)CC1	-12	1	2	8	2
CCOc1cc(/C=N/N=C(N)N)ccc1OCc1ccc(Cl)cc1	52	9.8*	100*	31	1
CCCc1nc2ccc(NC(C)=O)cc2c(=O)n1Cc1ccc(Cl)cc1	-11	1	83*	8	2
C/C(=N/NC(=O)CN1CCN(S(=O)(=O)c2ccc(Br)cc2)CC1)c1ccco1	-4	-1	0	10	1
CC(=O)NCCCNS(=O)(=O)c1ccc(C)cc1	6	4	-3	9	1
CC(C)NC(=O)C(OC(=O)c1ccccc1)C(OC(=O)c1ccccc1)C(=O)O (stereo not drawn)	-1	1	-3	1	0
CCCCCC(=O)Nc1nc(C)c(-c2csc(Nc3ccccc3OCC)n2)s1	-15	1	52*	1	0
CCC(=O)NC(c1ccc([N+](=O)[O-])cc1)c1c(O)ccc2ccccc12 (stereo not drawn)	12	3	69*	-1	0
COC(=O)Cc1cc(=O)oc2cc(O)ccc12	-12	3	-6	2	1
Cc1ccccc1C(=O)N/N=C1/SCC(=O)N1Cc1ccccc1	-2	0	-6	-1	0
COCCn1c(=O)[nH]c(=O)c2cc(C(=O)c3cc(Cl)ccc3O)cnc21	63*	3	-1	6	0
CCn1nc(C(=O)NNC(=O)COc2ccc(OC)cc2)c2ccccc2c1=O	-9	0	-7	6	1
CN(C)NC(=S)NC(=O)C12CC3CC(CC(C3)C1)C2	47	0	9	2	0
c1cnc2ccc(C(c3nnnn3C3CCCC3)N3CCN(c4nc5ccccc5s4)CC3)cc2c1 (stereo not drawn)	3	0	89*	2	3
COc1ccc(OC)c(N/C=C/C(=C(C#N)C#N)N(C)C)c1	11	1	8	6	1
Cn1c(SCC(=O)CC(=O)Nc2ccccc2)nnc1-c1ccc(O)cc1	-20	1	-7	-6	-2
Cc1ccccc1C(=O)c1cccn1CC(=O)NCCN1CCN(c2cccc(C)c2C)CC1	80*	-1	100*	1	1
CC(=O)Nc1ccc(CN2CCC(CO)(CCOc3ccccc3)CC2)cc1	-15	-1	49	2	1
COC(=O)Nc1sc2c(c1C(N)=O)CCC(C)C2 (stereo not drawn)	-9	-1	-4	-1	0
Cc1ccc(-c2cc(N)n(Cc3ccc(Cl)cc3)n2)cc1	-1	1	87*	4	1
Cc1cc(NCc2ccco2)n2ncnc2n1	-17	0	46	0	/
OC1(c2ccccc2)CCN(Cc2ccccc2)C2CCCCC21 (stereo not drawn)	3	0	97*	2	1
Cc1cc(C)cc(NC(=O)CSc2ncc(S(=O)(=O)c3ccccc3)c(=O)[nH]2)c1	-2	6	53*	-2	-1
CN(C)/N=C/c1c(O)ccc2ccccc12	-14	-1	-6	2	1
COc1ccccc1CNC(=S)NCCc1ccccc1	69*	1	-1	-1	-1
CC(C)C(=O)N1CCN(c2ccc([N+](=O)[O-])cc2Cl)CC1	-10	1	50*	14	/
CCN1CCN(CC(O)COc2ccc(C)c(C)c2)CC1 (stereo not drawn)	5	-1	84*	0	0
Cc1ccc(S(=O)(=O)N(CCC(=O)O)c2ccccc2)cc1	-1	1	-7	1	0
